Results taken from ChEMBL document CHEMBL4680254, “Design, synthesis and discovery of 2(1H)-quinolone derivatives for the treatment of pulmonary fibrosis through inhibition of TGF-β/smad dependent and independent pathway” (Eur J Med Chem, 2020).
Calls of active or inactive are those of the source. The rule behind the calls is not given here.

Legend:
L929 = assay: Antimigratory activity in mouse L929 cells assessed as inhibition of TGF-beta-induced cell migration at 10 uM incubated for 24 hrs by wound healing assay; assay type: functional, cell-based
In short: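 Mouse L929 fibroblasts (MEM, 10% FBS, 37 °C, 5% CO₂) were grown to confluence and scratched with a pipette tip to a 100 µm wound. They were then kept in serum-free medium with or without TGF-β 5 ng/ml and compound 10 µM for 24 h. Wounds were imaged by light microscopy at 0, 12 and 24 h.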

NRK-49F [1] = assay: Inhibition of TGF-beta-induced collagen accumulation in rat NRK-49F cells incubated for 2 days by PSR staining based microscopic analysis; assay type: functional, cell-based; conditions: 48 h
NRK-49F [2] = assay: Inhibition of TGF-beta-induced collagen accumulation in rat NRK-49F cells at 10 uM incubated for 2 days by PSR staining based microscopic analysis relative to control; assay type: functional; conditions: 48 h, time 2 day
In short: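 NRK-49F cells were grown 3 days in DMEM with 5% FBS, then 2 days in DMEM with 1% ITS. Next came 2 days with TGF-β 5 ng/ml plus or minus compound 10 µM. Cells were fixed in 4% paraformaldehyde and stained 4 h with 0.1% Picrosirius Red, then rinsed with acetic acid. Dye was eluted with 0.1 M NaOH and OD read at 540 nm. Inhibition = […] ×100%, in triplicate.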

[3] = Cytotoxicity against rat NRK-49F cells assessed as cell survival rate at 10 uM incubated for 72 hrs by MTT assay; assay type: cell-based; conditions: read-out: Activity
In short: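 NRK-49F cells were seeded at 0.5×10^5 cells/ml, cultured overnight, then exposed to compound 10 µM for 72 h. MTT was added and incubated 4 h, formazan dissolved in DMSO and absorbance read. Survival = (treated − zero)/(blank − zero) A ×100%, done in triplicate.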

NRK-49F [4] = assay: Inhibition of TGF-beta-induced alpha-SMA protein expression in rat NRK-49F cells at 20 to 40 uM incubated for 24 hrs by Western blotting analysis; assay type: functional, cell-based; conditions: dose 20-40 µM
[5] = Oral bioavailability in Sprague-Dawley rat at 5 mg/kg; assay type: ADME, organism-based; conditions: in vivo
In short: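 Rats were given a single 5 mg/kg dose intravenously or orally, and plasma concentration–time curves were followed. t1/2, tmax, AUC0-t and oral bioavailability (n = 5) were derived from these curves.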

Mus musculus [6] = assay: Anti-fibrotic activity in C57BL/6 mouse model of bleomycin-induced lung fibrosis assessed as reduction in collagen deposition by measuring hydroxyproline content in lung at 50 mg/kg, po administered for […] starting from day 8 post bleomycin treatment; assay type: functional, organism-based; conditions: time 14.0 day
In short: (§1)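 In the bleomycin mouse model (male C57BL/6, 8 weeks, 3 U/kg intratracheal in saline, n=10 per group), daily oral dosing ran days 1–30 or days 8–21. Right lungs were dried, acid hydrolysed, filtered and brought to pH 6.5–8.0. Hydroxyproline was read by chloramine-T spectrophotometry with a kit.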

Mus musculus [7] = assay: Anti-fibrotic activity in C57BL/6 mouse model of bleomycin-induced lung fibrosis assessed as protection of alveolar tissue structure at 50 mg/kg, po administered for 30 days starting from day 1 post bleomycin treatment by hematoxylin and eosin staining based microscopic analysis; assay type: functional, organism-based; conditions: time 30.0 day
In short: (§2)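 Male C57BL/6 mice, 8 weeks old, n=10 per group; lung fibrosis from one intratracheal instillation of bleomycin 3 U/kg in 0.075 mL saline, saline-only controls. Daily oral dosing days 1–30 (prevention) or days 8–21 (treatment). Left lungs fixed in 10% formalin 24 h, paraffin-embedded, 5 µm sections stained with H&E (also Masson's trichrome) and examined by microscopy.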

Mus musculus [8] = assay: Anti-fibrotic activity in C57BL/6 mouse model of bleomycin-induced lung fibrosis assessed as reduction in collagen deposition by measuring hydroxyproline content in lung at 50 mg/kg, po administered for 30 days starting from day 1 post bleomycin treatment; assay type: functional, organism-based; conditions: time 30.0 day; in short: as §1
Mus musculus [9] = assay: Anti-fibrotic activity in C57BL/6 mouse model of bleomycin-induced lung fibrosis assessed as survival rate at 50 mg/kg, po administered for 30 days starting from day 1 post bleomycin treatment; assay type: functional, organism-based; conditions: time 30.0 day
In short: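 Survival was followed in male C57BL/6 mice (8 weeks, n=10 per group) after one intratracheal bleomycin dose of 3 U/kg in 0.075 mL saline. Oral dosing was daily, days 1–30 (prevention) or days 8–21 (treatment), with survival curves plotted.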

Mus musculus [10] = assay: Anti-fibrotic activity in C57BL/6 mouse model of bleomycin-induced lung fibrosis assessed as reduction in inflammatory cell infiltration at 50 mg/kg, po administered for 30 days starting from day 1 post bleomycin treatment by hematoxylin and eosin staining based microscopic analysis; assay type: functional, organism-based; conditions: time 30.0 day; in short: as §2
Mus musculus [11] = assay: Anti-fibrotic activity in C57BL/6 mouse model of bleomycin-induced lung fibrosis assessed as protection of alveolar tissue structure at 50 mg/kg, po administered from day 8 to day 21 post bleomycin treatment by hematoxylin and eosin staining based microscopic analysis; conditions: time 14.0 day
NRK-49F [12] = assay: Inhibition of TGF-beta-induced collagen-1 protein expression in rat NRK-49F cells at 20 to 40 uM incubated for 24 hrs by Western blotting analysis; assay type: functional, cell-based; conditions: dose 20-40 µM

Row | SMILES | inhibition (L929) | IC50 (NRK-49F [1]) | inhibition at 10 µM (NRK-49F [2]) | viability at 72 h, 10 µM [3] | inhibition (NRK-49F [4]) | bioavailability [5] | Activity (Mus musculus [6]) | Activity (Mus musculus [7]) | Activity (Mus musculus [8]) | Activity (Mus musculus [9]) | Activity (Mus musculus [10]) | Activity (Mus musculus [11]) | inhibition (NRK-49F [12])
1 | CC(C)(C)N1CCN(CC(=O)Nc2ccc(Oc3cc(=O)[nH]c4ccccc34)c(F)c2)CC1 | Active | 4.47 µM | 78% | 93.1% | – | – | – | – | – | – | – | – | –
2 | COC(=O)c1ccc2c(c1)NC(=O)/C2=C(\Nc1ccc(N(C)C(=O)CN2CCN(C)CC2)cc1)c1ccccc1 [NINTEDANIB] | Active | – | 95.5% | – | Active | 12% | inactive | Active | Active | Active | Active | inactive | Active
3 | CCN(CC)CC(=O)Nc1ccc(Oc2cc(=O)[nH]c3ccccc23)cc1 | Active | 5.27 µM | 86.1% | 96.3% | – | – | – | – | – | – | – | – | –
4 | O=C(CN1CCCC1)Nc1ccc(Sc2cc(=O)[nH]c3ccccc23)cc1 | Active | 5.33 µM | 80.9% | 87% | – | – | – | – | – | – | – | – | –
